Test results from ChEMBL document CHEMBL3351258, “An amidation/cyclization approach to the synthesis of N-hydroxyquinolinones and their biological evaluation as potential anti-plasmodial, anti-bacterial, and iron(II)-chelating agents” (Bioorg Med Chem Lett, 2015).
In brackets after ≈: the same amount, converted by molar mass. Activity calls are given as the source filed them. No cut-off for these calls is given here.

Columns and labels:
Escherichia coli [1] = experiment: Antibacterial activity against Escherichia coli ATCC 25922 incubated for 18 to 24 hrs followed by addition incubation for 18 to 24 hrs on MHA plates; assay type: functional
Outline: (§1)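 Read-out is the minimum bactericidal concentration (MBC), determined separately against Escherichia coli and Staphylococcus aureus.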

Staphylococcus aureus [2] = experiment: Antibacterial activity against Staphylococcus aureus ATCC 25923 incubated for 18 to 24 hrs followed by addition incubation for 18 to 24 hrs on MHA plates; assay type: functional; outline: as §1
Plasmodium falciparum [3] = experiment: Antiplasmodial activity against Plasmodium falciparum 3D7 incubated for 36 to 42 hrs by Giemsa staining method; assay type: functional, organism-based
Outline: (§2)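 In vitro maturation assay on the chloroquine-sensitive P. falciparum 3D7 strain.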

[4] = Iron chelation activity assessed as drug level causing 50% iron chelation at 20 to 500 ug/ml using FeCl2 and ferrozine; assay type: physicochemical; settings: for EC50: read-out: Activity
Outline: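 The value is the concentration giving 50% chelation ability (50% CA), reported in mM.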

Escherichia coli [5] = experiment: Antibacterial activity against Escherichia coli ATCC 25922 up to 1024 ug/ml incubated for 18 to 24 hrs followed by addition incubation for 18 to 24 hrs on MHA plates; assay type: functional, organism-based; outline: as §1
Staphylococcus aureus [6] = experiment: Antibacterial activity against Staphylococcus aureus ATCC 25923 up to 1024 ug/ml incubated for 18 to 24 hrs followed by addition incubation for 18 to 24 hrs on MHA plates; assay type: functional, organism-based; outline: as §1
Plasmodium falciparum [7] = experiment: Antiplasmodial activity against Plasmodium falciparum 3D7 up to 5092 ug/ml incubated for 36 to 42 hrs by Giemsa staining method; assay type: functional, organism-based; settings: in the assay text read “5092 ng/ml” for “5092 ug/ml”; outline: as §2
[8] = Iron chelation activity at 500 ug/ml using FeCl2 and ferrozine; assay type: physicochemical
[9] = Plasmodium falciparum, 3D7, read-out: IC50

Row | Compound | IC50 (Plasmodium falciparum [3]; [9]) [µM] | EC50 [4] [µM] | IC50 (Plasmodium falciparum [3]) | Activity [4] | Activity [8] | MBC (Escherichia coli [1]) | MBC (Staphylococcus aureus [2]) | Activity (Escherichia coli [5]) | Activity (Staphylococcus aureus [6]) | Activity (Plasmodium falciparum [7])
1 | O=c1c(-c2cccc3ccccc23)c(O)c2ccccc2n1O | – | 280 | Not Active | – | – | inactive | 1.7 mM (≈ 516 µg/mL) | inactive | – | inactive
2 | COc1ccccc1-c1c(O)c2ccccc2n(O)c1=O | – | – | Not Active | – | – | inactive | inactive | inactive | inactive | inactive
3 | Cc1ccccc1-c1cc2cc(O)ccc2n(O)c1=O | 3.5 | – | – | – | – | 1900 µM (≈ 508 µg/mL) | 3.8 mM (≈ 1020 µg/mL) | – | – | –
4 | O=c1c(-c2cccc3ccccc23)cc2c3c(ccc2n1O)OCO3 | 1.9 | – | – | – | – | inactive | 3.1 mM (≈ 1030 µg/mL) | inactive | – | –
5 | Cc1ccccc1-c1c(O)c2ccccc2n(O)c1=O | – | – | Not Active | – | – | inactive | inactive | inactive | inactive | inactive
6 | O=c1c(-c2cccc3ccccc23)cc2c(F)cccc2n1O | 1.4 | 240 | – | – | – | inactive | inactive | inactive | inactive | –
7 | O=c1c(-c2cccc3ccccc23)cc2cc3c(cc2n1O)OCO3 | 4.2 | – | – | – | – | inactive | inactive | inactive | inactive | –
8 | COc1ccccc1-c1cc2ccccc2n(O)c1=O | 7.6 | – | – | – | – | 1900 µM (≈ 508 µg/mL) | 3.8 mM (≈ 1020 µg/mL) | – | – | –
9 | O=c1c(-c2cccc3ccccc23)cc2ccccc2n1O | 2.6 | – | – | – | – | inactive | inactive | inactive | inactive | –
10 | Cc1ccccc1-c1cc2c(F)cccc2n(O)c1=O | 5 | 280 | – | – | – | inactive | inactive | inactive | inactive | –
11 | O=c1c(-c2cccc3ccccc23)cc2cc(F)ccc2n1O | 1.1 | 240 | – | – | – | inactive | inactive | inactive | inactive | –
12 | O=c1c(-c2ccccc2C(F)(F)F)c(O)c2ccccc2n1O | – | – | Not Active | – | – | inactive | inactive | inactive | inactive | inactive

The next lines start with results.

Row | IC50 (Plasmodium falciparum [3]; [9]) [µM] | EC50 [4] [µM] | IC50 (Plasmodium falciparum [3]) | Activity [4] | Activity [8] | Compound | MBC (Escherichia coli [1]) | MBC (Staphylococcus aureus [2]) | Activity (Escherichia coli [5]) | Activity (Staphylococcus aureus [6]) | Activity (Plasmodium falciparum [7])
13 | 1.3 | 250 | – | – | – | COc1ccc2c(c1)cc(-c1cccc3ccccc13)c(=O)n2O | inactive | inactive | inactive | inactive | –
14 | 5 | – | – | – | – | COc1cc2cc(-c3cccc4ccccc34)c(=O)n(O)c2cc1OC | inactive | inactive | inactive | inactive | –
15 | 5.9 | – | – | – | – | O=c1c(-c2ccccc2C(F)(F)F)cc2ccccc2n1O | inactive | 3.4 mM (≈ 1040 µg/mL) | inactive | – | –
16 | – | – | Not Active | – | – | O=c1c(-c2ccccc2)c(O)c2ccccc2n1O | 4000 µM (≈ 1010 µg/mL) | inactive | – | inactive | inactive
17 | 1.3 | 280 | – | – | – | COc1ccc2c(c1)cc(-c1ccccc1C)c(=O)n2O | inactive | 3.6 mM (≈ 1010 µg/mL) | inactive | – | –
18 | 14 | – | – | – | – | O=c1c(-c2ccccc2)cc2ccccc2n1O | inactive | inactive | inactive | inactive | –
19 | 3.6 | – | – | – | – | Cc1ccccc1-c1cc2c3c(ccc2n(O)c1=O)OCO3 | inactive | inactive | inactive | inactive | –
20 | 2.5 | – | – | – | – | O=c1c(-c2cccc3ccccc23)cc2cc(O)ccc2n1O | 3400 µM (≈ 1030 µg/mL) | inactive | – | inactive | –
21 | – | – | Not Active | Not Active | Not Active | O=c1[nH]c2ccccc2cc1-c1cccc2ccccc12 | inactive | inactive | inactive | inactive | inactive
22 | 4.8 | 290 | – | – | – | Cc1ccccc1-c1cc2cc(F)ccc2n(O)c1=O | inactive | inactive | inactive | inactive | –
23 | 0.8 | – | – | – | – | C=C[C@]1(C)C[C@H](C)C[C@H](C)[C@H]1c1c(O)ccn(O)c1=O | – | – | – | – | –
24 | 3 | – | – | – | – | Cc1ccccc1-c1cc2ccccc2n(O)c1=O | inactive | 4.1 mM (≈ 1030 µg/mL) | inactive | – | –
25 | – | – | Not Active | – | – | O=c1c(-c2ccc3ccccc3c2)c(O)c2ccccc2n1O | inactive | inactive | inactive | inactive | inactive
26 | 4.6 | – | – | – | – | Cc1ccccc1-c1cc2cc3c(cc2n(O)c1=O)OCO3 | inactive | inactive | inactive | inactive | –
27 | 5.5 | – | – | – | – | COc1cc2cc(-c3ccccc3C)c(=O)n(O)c2cc1OC | inactive | inactive | inactive | inactive | –
28 | 2.9 | – | – | – | – | O=c1c(-c2ccc3ccccc3c2)cc2ccccc2n1O | inactive | 3.6 mM (≈ 1030 µg/mL) | inactive | – | –
